Measurements as given in ChEMBL document CHEMBL1123282, “Antiinflammatory activity of substituted 6-hydroxypyrimido[2,1-f]purine-2,4,8(1H,3H,9H)-triones. Atypical nonsteroidal antiinflammatory agents” (J Med Chem, 1986).
Several values for one entry are separate records, joined by “and”; a condition that tells them apart may be missing. Equal entries are not always repeated. Values belong to the compound of their own block, whether it stands above or below them.

Tests used:
[1] = organism: Rattus norvegicus; experiment: Delayed Type hypersensitivity (DTH) is measured by increase in ear thickness 24 hours after antigen injection into pinna; assay type: functional
[2] = organism: Rattus norvegicus; experiment: compound was tested for antiinflammatory activity by immune response to collagen II antigen in rats, antibody titer was determined by passive hemagglutinination; assay type: functional, organism-based
How it was run: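 Rats immunized with bovine type II collagen in incomplete Freund's adjuvant, with drug given alongside. Antibody titer to collagen II measured by passive hemagglutination; p ≤ 0.05 by Student's t-test.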

[3] = organism: Rattus norvegicus; experiment: compound was tested for antiinflammatory activity against collagen II arthritis in rats,; assay type: functional
How it was run: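 Arthritis induced in rats by injection of bovine articular cartilage type II collagen (dissolved in 0.01 M AcOH, dialysed against saline) mixed 1:1 with incomplete Freund's adjuvant. Paw inflammation checked weekly for 7 weeks. Inhibition = [Δpaw vol(collagen) − Δpaw vol(collagen + drug)]/[Δpaw vol(collagen) − Δpaw vol(ICFA control)] × 100. Bone damage scored by lateral-projection radiography; p ≤ 0.05 by Student's t-test.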

[4] = system: Rattus norvegicus; experiment: Tested in vivo for antiinflammatory activity against chronic adjuvant arthritic rat by prophylactic inhibition 2 degree paw after peroral administration of 10 mg/kg of dose; assay type: functional; settings: route oral
How it was run: (§1)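 Prophylactic regimen, rats. Adjuvant is heat-killed Mycobacterium tuberculosis ground to a fine powder in paraffin oil (6 mg/mL); 0.1 mL is injected into the left hind paw. Oral drug is given 1 h before adjuvant challenge, then for 21 consecutive days; controls receive methyl cellulose. Left (1°) and right (2°) hind paw volumes are measured by plethysmograph.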

[5] = system: Rattus norvegicus; experiment: Tested in vivo for antiinflammatory activity against chronic adjuvant arthritic rat by prophylactic inhibition 1 degree paw after peroral administration of 10 mg/kg of dose; assay type: functional; settings: route oral; how it was run: as §1
[6] = system: Rattus norvegicus; experiment: In vivo antiinflammatory activity against rats by RPAR(reverse passive Arthus reaction) synovitis method; assay type: functional; set-up: concentration or dose not given beside the values
How it was run: (§2)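 Lewis rats, oral drug or placebo 1 h before iv BSA (2.28 mg in saline), then intraarticular rabbit anti-BSA (0.54 mg) into one knee and saline into the other, under light anesthesia. Second oral dose at 3 h; the total of both doses is the calculated dose. About 17 h after induction, subpatellar tissue with synovium is excised and weighed. Response is antibody-minus-saline knee weight, tested by analysis of variance.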

[7] = system: Rattus norvegicus; experiment: Compound was tested in vivo for antiinflammatory activity against rats by RPAR(reverse passive Arthus reaction) synovitis method ata dose of 50 mg/kg, po; assay type: functional; how it was run: as §2
[8] = organism: Rattus norvegicus; experiment: Compound was tested for intestinal Ulcerogenic effect in rats, activity expressed as lesion score; assay type: functional
How it was run: (§3)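 Normal fed rats were gavaged once daily for three consecutive days at 10–300 mg/kg and killed 24 h after the last dose. Intestines were examined for ulcers, recording incidence per group of 8 and a lesion score (±SE).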

[9] = organism: Rattus norvegicus; experiment: Compound was tested for gastric Ulcerogenic effect in rats, activity expressed as lesion length
[10] = organism: Rattus norvegicus; experiment: Compound was tested for intestinal Ulcerogenic effect in rats, activity expressed as ulcer incidence; assay type: functional; how it was run: as §3
[11] = system: Rattus norvegicus; experiment: Compound was tested for intestinal ulcerogenic effect in rats at a dose of 10 mg/kg; assay type: functional; how it was run: as §3
[12] = target: Cyclooxygenase (Rattus norvegicus) (UniProt P35355+Q63921); experiment: In vitro inhibitory activity against Prostaglandin G/H synthase in rat neutrophils at a dose of 50 uM
[13] = target: T1, Polyunsaturated fatty acid 5-lipoxygenase (Rattus norvegicus) (UniProt P12527); experiment: In vitro inhibitory activity against Lipoxygenase in rat neutrophils at a dose of 50 uM
T1 sequence (whole entry): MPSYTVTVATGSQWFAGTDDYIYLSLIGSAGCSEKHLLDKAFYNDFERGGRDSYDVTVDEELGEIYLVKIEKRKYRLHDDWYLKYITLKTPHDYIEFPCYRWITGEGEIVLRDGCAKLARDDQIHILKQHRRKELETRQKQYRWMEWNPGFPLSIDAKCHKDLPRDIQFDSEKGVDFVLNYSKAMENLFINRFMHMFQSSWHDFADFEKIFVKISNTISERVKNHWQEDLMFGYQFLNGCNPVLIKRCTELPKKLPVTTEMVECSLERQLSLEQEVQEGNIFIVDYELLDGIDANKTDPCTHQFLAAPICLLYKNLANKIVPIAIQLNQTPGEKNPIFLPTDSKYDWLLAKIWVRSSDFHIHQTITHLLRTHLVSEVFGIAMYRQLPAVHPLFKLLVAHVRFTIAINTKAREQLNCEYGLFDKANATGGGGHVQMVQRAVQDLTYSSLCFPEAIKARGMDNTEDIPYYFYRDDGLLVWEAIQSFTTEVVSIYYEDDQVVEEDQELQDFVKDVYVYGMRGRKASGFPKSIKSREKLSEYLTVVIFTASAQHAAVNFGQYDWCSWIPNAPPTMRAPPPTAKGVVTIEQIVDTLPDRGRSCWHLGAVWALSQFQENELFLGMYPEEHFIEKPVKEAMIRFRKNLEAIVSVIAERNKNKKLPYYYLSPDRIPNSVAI
How it was run: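 Neutrophils come from the 4 h pleural exudate of male Wistar-Lewis rats given iv BSA plus intrapleural rabbit anti-BSA IgG. Cells are washed, red cells lysed with NH4Cl, and resuspended at about 5×10^6 cells/0.1 mL in Tris pH 7.4 with NaCl and 1 mM CaCl2. Cells are preincubated with compound 4 min at room temperature.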

[14] = system: Rattus norvegicus; experiment: Compound was tested in vivo for antiinflammatory activity against chronic adjuvant arthritic rat by prophylactic inhibition 2 degree paw after peroral administration of 25 mg/kg of dose; assay type: functional; settings: route oral
[15] = system: Rattus norvegicus; experiment: Compound was tested in vivo for antiinflammatory activity against chronic adjuvant arthritic rat by prophylactic inhibition 1 degree paw after peroral administration of 25 mg/kg of dose; assay type: functional; settings: route oral
[16] = system: Rattus norvegicus; experiment: Compound was tested in vivo against chronic adjuvant arthritic rat by prophylactic inhibition 2 degree paw. Relative potency with respect to (8-Benzyl-5-hydroxy-1,3-dimethyl-6-propyl-1H,8H-1,3,4b,8,9-pentaaza-fluorene-2,4,7-trione); assay type: functional
[17] = system: Rattus norvegicus; experiment: Tested in vivo for antiinflammatory activity against chronic adjuvant arthritic rat by prophylactic inhibition 1 degree paw after peroral administration of 9 mg/kg of dose; assay type: functional; settings: route oral; how it was run: as §1
[18] = system: Rattus norvegicus; experiment: Compound was tested in vivo for antiinflammatory activity against chronic adjuvant arthritic rat by prophylactic inhibition 2 degree paw after peroral administration of 36 mg/kg of dose; settings: po
[19] = system: Rattus norvegicus; experiment: Tested in vivo for antiinflammatory activity against chronic adjuvant arthritic rat by prophylactic inhibition 2 degree paw after peroral administration of 9 mg/kg of dose; assay type: functional; settings: route oral; how it was run: as §1
[20] = system: Rattus norvegicus; experiment: Compound was tested in vivo for antiinflammatory activity against chronic adjuvant arthritic rat by prophylactic inhibition 2 degree paw after peroral administration of 18 mg/kg of dose; settings: po
[21] = system: Rattus norvegicus; experiment: Compound was tested in vivo for antiinflammatory activity against chronic adjuvant arthritic rat by prophylactic inhibition 1 degree paw after peroral administration of 36 mg/kg of dose; settings: po

Compound: AURANOFIN
DTH [1]: 0.0445 mM
Antibody titer [2]: 12.9 log-2
Positive [3]: 43.7% and 43.8%

Compound: CCCCC1C(=O)N(Cc2ccccc2)c2nc3ncncc3n2C1=O (stereo not drawn)
inhibition in vivo at 10 mg/kg [4]: 26%
inhibition in vivo at 10 mg/kg [5]: 0%
Inhibition [6]: 21%

Compound: Cc1c(O)n(Cc2cccc(F)c2)c2nc3c(c(=O)n(C)c(=O)n3C)n2c1=O
inhibition in vivo at 50 mg/kg [7]: 0%

Compound: COc1ccc2c(c1)c(CC(=O)O)c(C)n2C(=O)c1ccc(Cl)cc1 [INDOMETHACIN]
Lesion length [8]: 4.2 mm rat-1
Length [9]: 5 mm rat-1
Ulcer incidence [10]: 8 number/group
Ulcer incidence [11]: 8 number/group

inhibition [12]: 49%
inhibition [13]: 26% and 29%
Compound: C/C=C/Cc1c(O)n(Cc2ccccc2)c2nc3c(c(=O)n(C)c(=O)n3C)n2c1=O
inhibition in vivo at 10 mg/kg [4]: 24%
inhibition in vivo at 10 mg/kg [5]: 17%
Inhibition [6]: 12%

Compound: CCCCc1c(O)n(-c2ccc(F)cc2)c2nc3c(c(=O)n(C)c(=O)n3C)n2c1=O
inhibition in vivo at 10 mg/kg [4]: 35%
inhibition in vivo at 10 mg/kg [5]: 29%
Inhibition [6]: 26%

Compound: CC(C)=CCc1c(O)n(Cc2ccc([S+](C)[O-])cc2)c2nc3c(c(=O)n(C)c(=O)n3C)n2c1=O (stereo not drawn)
inhibition in vivo at 25 mg/kg [14]: 47%
inhibition in vivo at 25 mg/kg [15]: 13%

Compound: CCCCc1c(O)n(Cc2ccc(F)cc2)c2nc3c(c(=O)n(C)c(=O)n3C)n2c1=O
Relative potency [16]: 3.8
inhibition in vivo at 9 mg/kg [17]: 28%
inhibition in vivo at 36 mg/kg [18]: 74%
inhibition in vivo at 9 mg/kg [19]: 59%
inhibition in vivo at 18 mg/kg [20]: 70%
inhibition in vivo at 36 mg/kg [21]: 74%
Inhibition [6]: 27%

inhibition [12]: 9%
inhibition [13]: 11% and 7%
Compound: C#CCc1c(O)n(Cc2ccccc2)c2nc3c(c(=O)n(C)c(=O)n3C)n2c1=O
inhibition in vivo at 10 mg/kg [4]: 27%
inhibition in vivo at 10 mg/kg [5]: 6%
Inhibition [6]: 27%

Compound: CSc1ccc(Cn2c(O)c(CC=C(C)C)c(=O)n3c4c(=O)n(C)c(=O)n(C)c4nc23)cc1
inhibition in vivo at 25 mg/kg [14]: 63%
inhibition in vivo at 25 mg/kg [15]: 0%

inhibition [12]: 17%
inhibition [13]: 25% and 38%
Compound: Cn1c(=O)c2c(nc3n(Cc4ccccc4)c(O)c(C4C=CCCC4)c(=O)n23)n(C)c1=O (stereo not drawn)
inhibition in vivo at 10 mg/kg [4]: 2%
inhibition in vivo at 10 mg/kg [5]: 8%
Inhibition [6]: 25%

Compound: CCCCC1C(=O)N(Cc2ccccc2)c2nc3nccnc3n2C1=O (stereo not drawn)
inhibition in vivo at 10 mg/kg [4]: 8%
inhibition in vivo at 10 mg/kg [5]: 0%
Inhibition [6]: 15%

Compound: CCCCc1c(O)n(CC2CCCCC2)c2nc3c(c(=O)n(C)c(=O)n3C)n2c1=O
inhibition in vivo at 10 mg/kg [4]: 34%
inhibition in vivo at 10 mg/kg [5]: 11%
Inhibition [6]: 25%

inhibition [12]: 3%
inhibition [13]: 8% and 5%
Compound: C#CCc1c(O)n(Cc2ccc(F)cc2)c2nc3c(c(=O)n(C)c(=O)n3C)n2c1=O
inhibition in vivo at 25 mg/kg [14]: 19%
inhibition in vivo at 25 mg/kg [15]: 10%
Inhibition [6]: 24%

Compound: CCCCc1c(O)n(Cc2ccccc2)c2nc3c(c(=O)n(C)c(=O)n3C)n2c1=O
Relative potency [16]: 2.1
inhibition in vivo at 9 mg/kg [17]: 17%
inhibition in vivo at 36 mg/kg [18]: 79%
inhibition in vivo at 9 mg/kg [19]: 55%
inhibition in vivo at 18 mg/kg [20]: 64%
inhibition in vivo at 36 mg/kg [21]: 52%
Inhibition [6]: 48%
